Experimental data published in paper PMC2989669 (Bioorganic & medicinal chemistry letters, 2010).
Blank lines part the entries; values can stand above or below the molecule they belong to.

Key:
[1] = molecular target: T1, MIF-CD74 binding (Homo sapiens, UniProt P14174); assay: MIF-CD74 binding assay; details: for IC50 or max % inhib CD74 (result in words): MIF-CD74 binding assay
T1 sequence (P14174 2-115 limits assumed): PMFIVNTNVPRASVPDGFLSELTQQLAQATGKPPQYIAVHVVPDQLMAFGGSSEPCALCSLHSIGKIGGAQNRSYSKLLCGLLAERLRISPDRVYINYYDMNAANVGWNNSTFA

[2] = molecular target: T2, human MIF (Homo sapiens, UniProt P14174); assay: MIF tautomerase assay using 4-hydroxyphenylpyruvate; type: biochemical; details: for IC50 or max % inhib 4-HPP (result in words): tautomerase assay
T2 sequence (P14174 2-115 limits assumed): T1 sequence (P14174 2-115 limits assumed)
Outline: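 Recombinant human MIF; tautomerase activity measured with 4-hydroxyphenylpyruvate (4-HPP) as substrate. Test compounds were run from 1 nM to 1 mM. IC50 was reported. Where inhibition plateaued below 50%, the maximum percent inhibition was reported instead.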

[3] = test system: MIF tautomerase; details: cited from earlier work
[4] = test system: MIF-dependent ERK1/2 phosphorylation; assay: MIF-dependent ERK1/2 phosphorylation in human fibroblasts; type: cell-based; details: human primary fibroblasts, MIF […] trimer, compound 8 nM, 30 min

IC50 [1]: > 1000 µM | IC50 [2]: > 1000 µM
SMILES: Oc1ccc(-n2cc(Cc3cccc(O)c3)nn2)cc1 [4d]

IC50 [1]: > 1000 µM
SMILES: O=C(O)c1cccc(Cn2cc(-c3ccc(O)cc3)nn2)c1 [3i]

SMILES: COC(=O)CC1CC(c2ccc(O)cc2)=NO1 (stereo not shown) [compound 2]
tautomerase inhibition (reported potency) [3]: 7 µM

IC50 or max % inhib CD74 (result in words) [1]: Agon | IC50 or max % inhib 4-HPP (result in words) [2]: Agon
SMILES: Oc1ccc(-n2cc(-c3cccnc3)nn2)cc1 [5a]
effect on MIF-dependent ERK1/2 phosphorylation [4]: enhances ERK1/2 phosphorylation

IC50 or max % inhib CD74 (result in words) [1]: Agon | IC50 or max % inhib 4-HPP (result in words) [2]: Agon
SMILES: Oc1ccc(-n2cc(-c3cncc4ccccc34)nn2)cc1 [5c]
effect on MIF-dependent ERK1/2 phosphorylation [4]: enhances ERK1/2 phosphorylation

IC50 [1]: > 1000 µM
SMILES: Cc1cccc(Cn2cc(-c3ccc(O)cc3)nn2)c1 [3c]

IC50 [1]: > 1000 µM
SMILES: COc1cccc(Cc2cn(-c3ccc(O)cc3)nn2)c1OC [4i]

IC50 or max % inhib CD74 (result in words) [1]: Agon | IC50 or max % inhib 4-HPP (result in words) [2]: Agon
SMILES: COc1ccccc1Cn1cc(-c2ccc(O)cc2)nn1 [3d]
effect on MIF-dependent ERK1/2 phosphorylation [4]: enhances ERK1/2 phosphorylation

IC50 [1]: ~1 µM | IC50 [2]: ~1 µM
SMILES: COc1cccc(Cn2cc(-c3ccc(O)cc3)nn2)c1OC [3g]
effect on MIF-dependent ERK1/2 phosphorylation [4]: strongly inhibits

IC50 [1]: > 1000 µM
SMILES: COc1ccc(Cn2cc(-c3ccc(O)cc3)nn2)cc1 [3f]

IC50 [1]: > 1000 µM
SMILES: Cc1ccccc1Cn1cc(-c2ccc(O)cc2)nn1 [3b]

IC50 [1]: ~1 µM | IC50 [2]: ~1 µM
SMILES: COC(=O)c1cccc(Cn2cc(-c3ccc(O)cc3)nn2)c1 [3h]

IC50 [1]: > 1000 µM
SMILES: Oc1ccc(-n2cc(-c3cccc4ccccc34)nn2)cc1 [5b]

IC50 [1]: > 1000 µM
SMILES: Oc1ccc(-c2cn(Cc3ccccc3)nn2)cc1 [3a]

SMILES: CCOC(=O)c1cc2ccc(O)cc2oc1=O [compound 1]
tautomerase inhibition (reported potency) [3]: 7 µM
